Assay results as given in ChEMBL document CHEMBL4130635, “2,4-Diaminoquinazolines as Dual Toll-like Receptor (TLR) 7/8 Modulators for the Treatment of Hepatitis B Virus” (J Med Chem, 2018).

Assays:
[1] = target: T1, Toll-like receptor 7 (Homo sapiens) (UniProt Q9NYK1); experiment: Agonist activity at TLR7 in human PBMC assessed as suppression of HCV replicon replication in human HuH7 luc/neo cells harboring RNA encoding bicistronic expression construct comprising wild type HCV type 1b NS3-NS5B regions exposed to conditioned media from compound treated PBMCs after 24 hrs by luciferase reporter gene assay; assay type: cell-based
T1 sequence (whole entry): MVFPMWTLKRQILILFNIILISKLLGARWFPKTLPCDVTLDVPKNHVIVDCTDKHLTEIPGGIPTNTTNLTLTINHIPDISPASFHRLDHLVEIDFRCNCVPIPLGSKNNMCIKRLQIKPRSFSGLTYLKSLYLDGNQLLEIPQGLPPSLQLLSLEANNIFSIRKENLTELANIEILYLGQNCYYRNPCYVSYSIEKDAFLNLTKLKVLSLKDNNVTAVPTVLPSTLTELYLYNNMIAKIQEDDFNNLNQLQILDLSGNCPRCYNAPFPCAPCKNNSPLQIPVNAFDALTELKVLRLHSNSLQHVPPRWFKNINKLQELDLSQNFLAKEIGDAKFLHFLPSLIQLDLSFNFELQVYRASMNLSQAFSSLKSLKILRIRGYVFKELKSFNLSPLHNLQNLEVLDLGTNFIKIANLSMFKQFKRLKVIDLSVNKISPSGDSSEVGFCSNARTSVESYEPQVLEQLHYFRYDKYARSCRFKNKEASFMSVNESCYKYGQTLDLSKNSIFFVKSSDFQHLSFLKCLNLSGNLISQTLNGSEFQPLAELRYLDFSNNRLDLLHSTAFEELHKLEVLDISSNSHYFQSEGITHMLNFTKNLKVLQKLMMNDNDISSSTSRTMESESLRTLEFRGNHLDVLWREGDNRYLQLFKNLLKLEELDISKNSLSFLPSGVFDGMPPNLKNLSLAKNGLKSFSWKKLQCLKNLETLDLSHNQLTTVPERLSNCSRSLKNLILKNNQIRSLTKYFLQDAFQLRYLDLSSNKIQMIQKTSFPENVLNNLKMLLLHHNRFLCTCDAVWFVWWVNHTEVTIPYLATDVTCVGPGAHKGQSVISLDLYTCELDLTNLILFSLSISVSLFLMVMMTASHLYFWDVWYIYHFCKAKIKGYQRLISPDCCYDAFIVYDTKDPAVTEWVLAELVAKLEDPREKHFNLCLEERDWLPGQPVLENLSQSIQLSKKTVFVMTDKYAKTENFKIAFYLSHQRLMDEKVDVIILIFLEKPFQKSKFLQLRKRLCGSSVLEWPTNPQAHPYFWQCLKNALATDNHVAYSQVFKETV
In short: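 Human PBMCs were incubated with compound. Their medium was then transferred onto an HCV replicon system, so the antiviral read-out reflects interferon and cytokines the PBMCs induced. Values are reported as lowest effective concentration (LEC), averaged when determined in two or more independent experiments.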

[2] = Cytotoxicity against HEK293 cells assessed as reduction in cell viability after 6 hrs by ATP lite assay; assay type: cell-based; settings: human
[3] = Metabolic stability in human liver microsomes assessed as compound metabolized at 1 uM after 15 mins; assay type: ADME, microsome; settings: read-out: Drug metabolism
In short: (§1)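 Mouse (M) or human (H) liver microsomes incubated with compound at 1 μM; percent metabolized after 15 min.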

[4] = target: Voltage-gated inwardly rectifying potassium channel KCNH2 (Homo sapiens, UniProt Q12809); experiment: Inhibition of radioligand binding to human ERG expressed in HEK293 cell membranes by scintillation counting method
[5] = Metabolic stability in mouse liver microsomes assessed as compound metabolized at 1 uM after 15 mins; assay type: ADME, microsome; settings: read-out: Drug metabolism; in short: as §1
[6] = target: T2, Toll-like receptor 8 (Homo sapiens) (UniProt Q9NR97); experiment: Agonist activity at human TLR8 expressed in HEK293 cells assessed as induction of receptor activation incubated for 6 hrs by NF-kappaB-luciferase reporter gene assay; assay type: cell-based
T2 sequence (whole entry): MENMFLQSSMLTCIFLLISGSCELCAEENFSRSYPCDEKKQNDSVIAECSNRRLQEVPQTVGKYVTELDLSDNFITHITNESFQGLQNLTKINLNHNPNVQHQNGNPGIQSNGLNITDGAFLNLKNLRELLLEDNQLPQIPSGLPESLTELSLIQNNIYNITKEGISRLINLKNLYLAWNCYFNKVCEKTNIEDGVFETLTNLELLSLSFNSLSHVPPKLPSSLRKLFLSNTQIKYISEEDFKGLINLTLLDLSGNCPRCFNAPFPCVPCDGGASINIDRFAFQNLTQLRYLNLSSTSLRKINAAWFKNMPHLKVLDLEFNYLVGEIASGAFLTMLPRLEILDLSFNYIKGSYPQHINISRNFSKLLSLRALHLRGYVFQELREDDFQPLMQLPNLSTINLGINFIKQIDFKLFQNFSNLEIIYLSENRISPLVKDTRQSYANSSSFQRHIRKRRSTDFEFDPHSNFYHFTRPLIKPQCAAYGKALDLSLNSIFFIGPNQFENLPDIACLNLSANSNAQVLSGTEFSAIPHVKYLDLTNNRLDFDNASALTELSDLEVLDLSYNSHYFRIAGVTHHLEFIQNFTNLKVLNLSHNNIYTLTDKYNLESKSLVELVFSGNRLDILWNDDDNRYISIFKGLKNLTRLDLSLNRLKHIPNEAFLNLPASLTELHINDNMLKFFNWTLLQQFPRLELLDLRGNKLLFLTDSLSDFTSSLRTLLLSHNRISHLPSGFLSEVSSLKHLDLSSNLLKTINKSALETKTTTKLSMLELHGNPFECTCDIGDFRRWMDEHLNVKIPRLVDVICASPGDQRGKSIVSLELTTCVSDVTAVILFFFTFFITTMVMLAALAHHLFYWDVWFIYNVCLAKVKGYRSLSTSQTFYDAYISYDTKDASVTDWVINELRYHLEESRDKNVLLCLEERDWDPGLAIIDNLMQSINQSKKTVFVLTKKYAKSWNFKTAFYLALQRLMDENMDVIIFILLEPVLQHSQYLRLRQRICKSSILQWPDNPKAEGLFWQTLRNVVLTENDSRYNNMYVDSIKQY

[7] = target: T1, Toll-like receptor 7 (Homo sapiens); experiment: Agonist activity at human TLR7 expressed in HEK293 cells assessed as induction of receptor activation incubated for 6 hrs by NF-kappaB-luciferase reporter gene assay; assay type: cell-based
In short: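 HEK cell-based assay using a wild-type TLR7 expression vector; a parallel TLR8 vector construct served for selectivity. Results are expressed as lowest effective concentration (LEC), averaged over independent experiments where determined two or more times. A separate HEK 293 cytotoxicity (TOX) assay gave CC50 alongside.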

HepG2 = experiment: Cytotoxicity against human HepG2 cells; assay type: cell-based

Sequence of Voltage-gated inwardly rectifying potassium channel KCNH2 (Q12809 whole entry): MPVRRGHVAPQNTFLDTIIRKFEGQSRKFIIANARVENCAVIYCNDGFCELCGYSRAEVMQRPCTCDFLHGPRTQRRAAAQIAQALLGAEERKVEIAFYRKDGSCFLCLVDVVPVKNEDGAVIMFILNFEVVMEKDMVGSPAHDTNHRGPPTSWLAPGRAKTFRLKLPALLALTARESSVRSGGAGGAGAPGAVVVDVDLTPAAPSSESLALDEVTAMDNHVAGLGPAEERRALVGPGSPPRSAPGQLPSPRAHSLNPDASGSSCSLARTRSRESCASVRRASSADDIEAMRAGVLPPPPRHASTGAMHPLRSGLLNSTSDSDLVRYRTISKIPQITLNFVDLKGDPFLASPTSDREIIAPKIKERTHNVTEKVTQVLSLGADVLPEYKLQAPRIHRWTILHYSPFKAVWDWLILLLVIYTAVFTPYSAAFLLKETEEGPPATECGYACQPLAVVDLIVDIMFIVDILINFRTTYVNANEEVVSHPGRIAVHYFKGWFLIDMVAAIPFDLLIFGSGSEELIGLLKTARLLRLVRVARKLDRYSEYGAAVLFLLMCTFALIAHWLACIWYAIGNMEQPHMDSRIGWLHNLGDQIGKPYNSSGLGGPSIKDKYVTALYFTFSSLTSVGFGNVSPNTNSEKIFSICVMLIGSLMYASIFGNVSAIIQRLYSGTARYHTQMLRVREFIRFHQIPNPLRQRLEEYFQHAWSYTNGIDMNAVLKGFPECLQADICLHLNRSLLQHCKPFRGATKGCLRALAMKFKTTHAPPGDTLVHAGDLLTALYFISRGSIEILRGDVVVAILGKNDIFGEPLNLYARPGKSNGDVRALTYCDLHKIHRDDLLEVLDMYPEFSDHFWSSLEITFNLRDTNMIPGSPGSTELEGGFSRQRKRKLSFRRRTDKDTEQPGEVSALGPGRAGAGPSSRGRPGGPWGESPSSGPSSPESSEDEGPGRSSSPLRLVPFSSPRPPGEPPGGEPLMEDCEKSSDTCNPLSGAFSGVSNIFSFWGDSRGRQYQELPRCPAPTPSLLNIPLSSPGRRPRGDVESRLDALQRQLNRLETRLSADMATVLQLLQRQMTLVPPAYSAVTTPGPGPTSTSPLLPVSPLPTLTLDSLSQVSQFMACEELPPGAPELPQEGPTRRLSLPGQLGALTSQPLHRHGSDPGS

Structure (SMILES) | MEC [1] | CC50 at 6 h [2] | metabolised at 0.25 h, 1 µM [3] | IC50 [4] | metabolised at 0.25 h, 1 µM [5] | MEC [6] | MEC [7] | EC20 (HepG2)
CCCC[C@@H](CCO)Nc1nc(N)nc2c(F)cccc12 | 0.05 µM | > 24 µM | 76% | 4.47 µM | 98% | 0.16 µM | 0.11 µM | –
CCCC[C@@H](CCO)Nc1nc(N)nc2cc(F)ccc12 | 0.04 µM | > 24 µM | 39% | – | 91% | 0.03 µM | 0.04 µM | –
CCCC[C@H](CO)Nc1nc(N)nc2ccccc12 | 0.16 µM | > 24 µM | – | – | – | 0.05 µM | 22.5 µM | –
CCC[C@H](CO)Nc1nc(N)nc2ccccc12 | 2.36 µM | > 24 µM | – | – | – | 0.57 µM | > 25 µM | –
CCCCNc1nc(N)nc2ccccc12 | 0.03 µM | > 24 µM | – | – | – | 0.06 µM | 0.16 µM | –
CCCC[C@@H](CCO)Nc1nc(N)nc2cccc(F)c12 | 0.06 µM | > 24 µM | 87% | > 10 µM | 25% | 0.1 µM | 0.34 µM | 13.2 µM
CC(C)C[C@@H](CCO)Nc1nc(N)nc2ccccc12 | 0.55 µM | > 24 µM | – | – | – | 0.69 µM | 1.83 µM | –
CCCC[C@@H](CCO)Nc1nc(N)nc2cc(OC)ccc12 | 0.04 µM | > 24 µM | 37% | – | 80% | 0.16 µM | 0.16 µM | –
CCC[C@@H](CCO)Nc1nc(N)nc2cccc(F)c12 | – | > 24 µM | 62% | 8.9 µM | 47% | 0.02 µM | 0.22 µM | –
CCCC[C@@H](CCO)Nc1nc(N)nc2cc(C)ccc12 | 0.02 µM | > 24 µM | 70% | 1.8 µM | 98% | 0.06 µM | 0.03 µM | –
CCC[C@@H](CCO)Nc1nc(N)nc2ccc(OC)cc12 | – | > 24 µM | – | – | – | 2.97 µM | 11.8 µM | –
CCC[C@@H](CO)Nc1nc(N)nc2ccccc12 | 0.04 µM | > 24 µM | – | – | – | 0.01 µM | 0.46 µM | –
CCC[C@@H](CCO)Nc1nc(N)nc2ccc(C)cc12 | 0.39 µM | > 24 µM | 21% | 7.2 µM | 97% | 0.45 µM | 0.54 µM | –
CCCC[C@@H](CCO)Nc1nc(N)nc2ccc(C)cc12 | 0.14 µM | > 24 µM | 24% | 5.4 µM | 99% | 0.25 µM | 0.44 µM | –
CC[C@@H](CO)Nc1nc(N)nc2ccccc12 | 2.3 µM | > 24 µM | – | – | – | 0.19 µM | 3.9 µM | –
CCC[C@@H](CCO)Nc1nc(N)nc2cc(F)ccc12 | 4.8 µM | > 24 µM | 13% | 9.1 µM | 100% | 0.04 µM | 0.11 µM | –
CCC[C@@H](CCO)Nc1nc(N)nc2ccccc12 | 0.38 µM | > 24 µM | 23% | 6.8 µM | 72% | 0.11 µM | 0.2 µM | –
CCCC[C@@H](CCO)Nc1nc(N)nc2ccc(F)cc12 | 0.37 µM | > 24 µM | 33% | 5.8 µM | 63% | 0.42 µM | 1.59 µM | –
CCC[C@@H](CCO)Nc1nc(N)nc2cc(C)ccc12 | 0.39 µM | > 24 µM | 44% | 8.1 µM | 87% | 0.05 µM | 0.06 µM | –
CC(C)C[C@@H](CO)Nc1nc(N)nc2ccccc12 | 0.71 µM | > 24 µM | – | – | – | 0.45 µM | 3.18 µM | –
CCCC[C@@H](CCO)Nc1nc(N)nc2ccc(OC)cc12 | 0.88 µM | > 24 µM | 25% | 6 µM | 97% | 2.81 µM | 1.85 µM | –
CCC[C@@H](CCO)Nc1nc(N)nc2cccc(C)c12 | – | > 24 µM | 44% | 5.5 µM | 88% | 0.14 µM | 0.22 µM | –
CCCC[C@@H](CCO)Nc1nc(N)nc2ccccc12 | 0.02 µM | > 24 µM | 45% | 2.7 µM | 82% | 0.08 µM | 0.08 µM | –
CCCC[C@@H](CCO)Nc1nc(N)nc2cccc(C)c12 | 0.02 µM | > 24 µM | 67% | 0.6 µM | 82% | 0.06 µM | 0.14 µM | –
CC[C@H](C)[C@@H](CO)Nc1nc(N)nc2ccccc12 | 0.14 µM | > 24 µM | – | – | – | 0.08 µM | 1.34 µM | –
CCC[C@@H](CCO)Nc1nc(N)nc2ccc(F)cc12 | – | > 24 µM | 22% | – | 47% | 0.42 µM | 1.05 µM | –
CCCC[C@@H](CO)Nc1nc(N)nc2ccccc12 | 0.04 µM | > 24 µM | – | – | – | 0.02 µM | 0.24 µM | –
